Experimental findings from ChEMBL document CHEMBL1143139, “Structure-activity studies on splitomicin derivatives as sirtuin inhibitors and computational prediction of binding mode” (J Med Chem, 2008) are described below.

Assay [1] addresses T1, NAD-dependent protein deacetylase sirtuin-2 (Homo sapiens, UniProt Q8IXJ6).
T1 sequence (Q8IXJ6 whole entry): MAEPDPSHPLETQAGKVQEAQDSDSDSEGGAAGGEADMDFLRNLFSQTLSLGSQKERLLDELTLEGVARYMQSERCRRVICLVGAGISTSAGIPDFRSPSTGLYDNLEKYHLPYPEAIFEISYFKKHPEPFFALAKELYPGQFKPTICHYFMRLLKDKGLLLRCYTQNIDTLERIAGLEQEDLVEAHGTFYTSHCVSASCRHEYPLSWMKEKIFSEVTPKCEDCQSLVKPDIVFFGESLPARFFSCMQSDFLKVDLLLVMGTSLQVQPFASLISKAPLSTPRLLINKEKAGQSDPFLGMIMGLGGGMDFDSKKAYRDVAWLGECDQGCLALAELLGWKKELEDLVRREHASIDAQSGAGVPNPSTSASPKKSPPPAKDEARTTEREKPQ
The assay is described as follows: Inhibition of human recombinant Sirt2 expressed in Escherichia coli BL21 by fluorescent deacetylase assay.

The target in assay [2] is T2, NAD-dependent protein deacetylase sirtuin-2 (Homo sapiens) (UniProt Q8IXJ6).
T2 sequence (whole entry): T1 sequence (Q8IXJ6 whole entry)
The assay is described as follows: Inhibition of human recombinant Sirt2 expressed in Escherichia coli BL21 at 40 uM by fluorescent deacetylase assay. The method, boiled down:
(§1)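 Full-length human Sirt2, N-terminal His6 tag, expressed in E. coli BL21 (IPTG 0.1 mM, 2 h). 60 µL reaction with fluorescent acetyl-lysine substrate ZMAL 10.5 µM, NAD+ 500 µM, inhibitor from DMSO stock, 4 h at 37 °C. Deacetylated product developed by tryptic digest; fluorescence at ex 390/em 460 nm. Inhibition calculated versus no-inhibitor control; at least duplicate.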

The target in assay [3] is T2, NAD-dependent protein deacetylase sirtuin-2 (Homo sapiens). Description: Inhibition of human recombinant Sirt2 expressed in Escherichia coli BL21 at 20 uM by fluorescent deacetylase assay. The method, boiled down: as §1
Assay [4] concerns MCF7. Description: Induction of tubulin hyperacetylation in human MCF7 cells at 10 uM by Western blot. In kind it is functional, cell-based. The method in brief: (§2)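 MCF-7 cells seeded at 500000/well, treated 24 h later with compound or DMSO for 8 h at 37 °C. PBS-washed cells lysed in Tris-HCl pH 7.5, EDTA, NaCl, 0.5% NP-40 plus protease inhibitors. Protein quantified by BCA before Western blotting.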
(A western blot detects proteins with antibodies after separation by electrophoresis.)

The subject of assay [5] is MCF7. Description: Growth inhibition of human MCF7 cells at 500 uM by MTT assay. The class given is functional. The method, boiled down:
(§3)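 MCF-7 cells in RPMI-1640 with 10% FBS, L-glutamine and penicillin/streptomycin at 37 °C, 5% CO2; 5000 cells/well, compound or DMSO vehicle added 24 h after seeding, then 72 h exposure.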
In general terms: Tetrazolium assays rely on reduction of a dye to a coloured formazan, in cell work by metabolically active cells.

Assay [6] has as its target T2, NAD-dependent protein deacetylase sirtuin-2 (Homo sapiens). The assay is described as follows: Inhibition of human recombinant Sirt2 expressed in Escherichia coli BL21 at 100 uM by fluorescent deacetylase assay. The method in brief:
as §1

The test system of assay [7] is MCF7. The assay is described as follows: Induction of tubulin hyperacetylation in human MCF7 cells at 100 uM by Western blot. The class given is functional, cell-based. The method in brief:
as §2

The test system of assay [8] is MCF7. Description: Antiproliferative activity against human MCF7 cells by MTT assay. The class given is functional. The method in brief:
as §3

As usually defined, the IC50 is the concentration that inhibits the measured activity by half. One may read the inhibition as the share of the control response that was lost under treatment. A word on the Inhibition: it is the relative decrease from the control value, in per cent. As a reminder, the GI50 is the concentration giving 50% growth inhibition. A lower GI50 goes with more potent growth inhibition.

Calls of active or inactive are those of the source. The calls are words filed in the database; no cut-off is given here.

`O=C1CC(c2cccc(F)c2)c2c(ccc3cc(Br)ccc23)O1` (stereo not drawn): the IC50 in assay [1] was 3.2 µM.

With `Cc1ccc(C2CC(=O)Oc3ccc4cc(Br)ccc4c32)cc1F` (stereo not drawn), the half-maximal inhibitory concentration (IC50) in assay [1] was found to be 2 µM.

Turning to `Cc1ccc2c3c(ccc2c1)OC(=O)C[C@@H]3c1ccccc1`, the IC50 in assay [1] came to 3.4 µM.

With `O=C1CC(c2ccccc2)c2c(ccc3cc(I)ccc23)O1` (stereo not drawn), the 50% inhibitory concentration (IC50) in assay [1] turned out to be 19.5 µM.

Turning to `O=C1CC(c2ccccc2)c2c(ccc3ccccc23)O1` (stereo not drawn), the inhibition in assay [2] worked out at 49.1%.

`Cc1ccc2c3c(ccc2c1)OC(=O)CC3c1ccc(-c2ccccc2)cc1` (stereo not drawn): in assay [3], the inhibition amounted to 28.3%.

On to `O=C1CC(c2ccccc2)c2c(ccc3cc(-c4cccc(O)c4)ccc23)O1` (stereo not drawn), for which the inhibition in assay [3] worked out at 37.5%.

`NC(=O)[C@H]1CCCCc2c1[nH]c1ccc(Cl)cc21`: the outcome in assay [4] was Active.

With `O=C1CC(c2ccccc2)c2c(cc(Br)c3cc(Br)ccc23)O1` (stereo not drawn), the inhibition in assay [2] was found to be 9.6%.

In the case of `O=C1CC(c2ccccc2)c2c(ccc3cc(Br)ccc23)N1` (stereo not drawn), in assay [1], the 50% inhibitory concentration (IC50) stood at 6.4 µM.

On to `O=C1CC(c2ccccc2)c2c(ccc3cc(-c4ccc5ccccc5c4)ccc23)O1` (stereo not drawn), for which the inhibition in assay [3] was found to be 15.1%.

With `CC(=O)c1ccc2c3c(ccc2c1)OC(=O)CC3c1ccccc1` (stereo not drawn), the inhibition in assay [3] was found to be 24%.

As to `O=C1CC(c2ccc(F)cc2)c2c(ccc3ccccc23)N1` (stereo not drawn), in assay [2], the inhibition amounted to 16.9%.

As to `Cc1ccc2c3c(ccc2c1)OC(=O)CC3c1ccc(C)c(F)c1` (stereo not drawn), the half-maximal inhibitory concentration (IC50) in assay [1] stood at 3.4 µM.

Consider `O=C1CC(c2ccc(F)cc2)c2c(ccc3cc(Br)ccc23)O1` (stereo not drawn), for which, in assay [1], the IC50 came to 7.9 µM.

`Cc1ccc2c3c(ccc2c1)OC(=O)CC3c1ccccc1` (stereo not drawn): the concentration for half-maximal inhibition (IC50) in assay [1] is 10.6 µM.

Regarding `Cc1ccc2c3c(ccc2c1)OC(=O)CC3c1cccc(O)c1` (stereo not drawn), the inhibition in assay [3] came to 15.4%.

As to `NC(=O)c1ccc2c3c(ccc2c1)OC(=O)CC3c1ccccc1` (stereo not drawn), in assay [2], the outcome was inactive.

As for `COc1ccc2ccc3c(c2c1)C(c1ccccc1)CC(=O)O3` (stereo not drawn), the outcome in assay [2] was inactive.

Turning to `COc1cc(C2CC(=O)Oc3ccc4cc(Br)ccc4c32)ccc1C` (stereo not drawn), the inhibition in assay [3] was determined as 6.3%.

In the case of `COc1cc(C2CC(=O)Oc3ccc4cc(C)ccc4c32)ccc1C` (stereo not drawn), the inhibition in assay [3] worked out at 9.2%.

As for `O=C1CC(c2ccc(-c3ccccc3)cc2)c2c(ccc3ccccc23)N1` (stereo not drawn), the inhibition in assay [2] amounted to 4.2%.

As to `O=C1CC(c2ccccc2)c2c(ccc3cc(-c4ccccc4)ccc23)O1` (stereo not drawn), the inhibition in assay [2] is 26.2%. The compound further gave an Inhibition in assay [5] of 57%.

For the compound `N#Cc1ccc2c3c(ccc2c1)OC(=O)CC3c1ccccc1` (stereo not drawn), the inhibition in assay [2] was 25.9%.

Consider `O=C1CC(c2cccc(Br)c2)c2c(ccc3cc(Br)ccc23)O1` (stereo not drawn), for which the IC50 in assay [1] worked out at 10.1 µM.

Take `O=C1CC(c2ccccc2)c2c(ccc3cc(O)ccc23)O1` (stereo not drawn): the inhibition in assay [3] was 21.8%.

On to `Cc1ccc2c3c(ccc2c1)OC(=O)C[C@H]3c1ccccc1`, for which, in assay [6], the inhibition was found to be 41.8%.

Turning to `O=C1CC(Cc2ccccc2)c2c(ccc3cc(Br)ccc23)O1` (stereo not drawn), the inhibition in assay [2] was 21.1%.

For the compound `Cc1ccc([C@@H]2CC(=O)Oc3ccc4cc(C)ccc4c32)cc1`, in assay [6], the inhibition was 35.1%. Moreover, the Inhibition in assay [5] was 74%.

Turning to `O=C1CC(c2ccc(Cl)cc2)c2c(ccc3cc(Br)ccc23)O1` (stereo not drawn), in assay [3], the inhibition came out at 28.5%.

For the compound `Cc1cccc(C2CC(=O)Oc3ccc4cc(C)ccc4c32)c1` (stereo not drawn), the IC50 in assay [1] turned out to be 4.4 µM.

As to `CC(=O)Nc1cccc(C2CC(=O)Oc3ccc4cc(C)ccc4c32)c1` (stereo not drawn), the inhibition in assay [3] was 17.1%.

For `O=C1CC(c2ccccc2)c2c(ccc3ccccc23)N1` (stereo not drawn), the inhibition in assay [2] is 31.5%.

`O=C(CCCCCCC(=O)Nc1ccccc1)NO`: the result in assay [4] was Active.

`Cc1ccc2c3c(ccc2c1)OC(=O)CC3c1cccc(Br)c1` (stereo not drawn): the IC50 in assay [1] was 9.8 µM.

`Cc1ccc2c3c(ccc2c1)OC(=O)CC3c1ccc(Cl)cc1` (stereo not drawn): in assay [3], the inhibition was determined as 26.7%.

For the compound `COc1ccccc1C1CC(=O)Oc2ccc3cc(Br)ccc3c21` (stereo not drawn), the inhibition in assay [3] is 17.4%.

Consider `O=C1CC(c2ccc(F)c(F)c2)c2c(ccc3cc(Br)ccc23)O1` (stereo not drawn), for which, in assay [1], the IC50 is 19.7 µM.

Turning to `O=C1CC(c2ccccc2)c2c(ccc3cc(Br)ccc23)O1` (stereo not drawn), in assay [1], the half-maximal inhibitory concentration (IC50) was found to be 5.2 µM.

For `COc1cccc(C2CC(=O)Oc3ccc4cc(Br)ccc4c32)c1` (stereo not drawn), the IC50 in assay [1] stood at 2.3 µM.

As to `Cc1ccc([C@H]2CC(=O)Oc3ccc4cc(C)ccc4c32)cc1`, the 50% inhibitory concentration (IC50) in assay [1] is 1 µM. Further, in assay [7], the result was Active. This compound also had a GI50 in assay [8] of 84 µM.

For `O=C1CC(c2ccccc2)c2c(ccc3cc(-c4cccnc4)ccc23)O1` (stereo not drawn), in assay [3], the inhibition is 18.4%.

Take `Cc1ccc(C2CC(=O)Oc3ccc4cc(Br)ccc4c32)cc1Cl` (stereo not drawn): the IC50 in assay [1] came to 2.3 µM.

As for `O=C1CCc2c(ccc3cc(Br)ccc23)O1`, the result in assay [3] was inactive.

Take `Cc1ccc(C2CC(=O)Oc3ccc4cc(C)ccc4c32)cc1` (stereo not drawn): the 50% inhibitory concentration (IC50) in assay [1] was 1.5 µM. Moreover, the GI50 in assay [8] is 99 µM.

Take `O=C1CC(c2ccc(Cl)c(Cl)c2)c2c(ccc3cc(Br)ccc23)O1` (stereo not drawn): in assay [3], the inhibition is 42.3%.

As for `O=C1CC(c2cccnc2)c2c(ccc3ccccc23)N1` (stereo not drawn), in assay [3], the outcome was inactive.

As for `CC(C)(C)c1ccc(C2CC(=O)Oc3ccc4cc(Br)ccc4c32)cc1` (stereo not drawn), in assay [3], the inhibition was found to be 46.8%.

Take `COc1ccc(C2CC(=O)Oc3ccc4cc(Br)ccc4c32)cc1` (stereo not drawn): in assay [1], the 50% inhibitory concentration (IC50) stood at 5.4 µM.

Regarding `CC(=O)Nc1cccc(-c2ccc3c4c(ccc3c2)OC(=O)CC4c2ccccc2)c1` (stereo not drawn), the inhibition in assay [3] was 22.2%.

With `Cc1ccc2c3c(ccc2c1)OC(=O)CC3c1cccc(C(N)=O)c1` (stereo not drawn), the IC50 in assay [1] stood at 20 µM. In assay [5], this compound came in with an Inhibition of 64%.

As to `O=C1CC(c2ccccc2)c2c(ccc3cc(-c4ccc(-c5ccccc5)cc4)ccc23)O1` (stereo not drawn), the inhibition in assay [3] worked out at 20.6%.

Turning to `Cc1ccc(C2CC(=O)Oc3ccc4cc(Br)ccc4c32)cc1` (stereo not drawn), in assay [1], the half-maximal inhibitory concentration (IC50) came to 1.5 µM. Moreover, the outcome in assay [7] was Active. This compound registered a 50% growth inhibitory concentration (GI50) in assay [8] of 43 µM.

Regarding `Cc1ccc2c3c(ccc2c1)OC(=O)CC3c1cccc(C#N)c1` (stereo not drawn), in assay [1], the IC50 came to 3.1 µM.

As for `CCc1ccc2c3c(ccc2c1)OC(=O)CC3c1ccccc1` (stereo not drawn), the inhibition in assay [2] was determined as 25.6%.
